In publication PMC3100417 (Biomaterials, 2011):

How the values were obtained:
radiolabeled lipoplexes = assay: DNA binding and release of lipoplexes to hydrogel surfaces; conditions: for amount of bound DNA retained: release study, by day 6
Method in brief: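 Cell-free hydrogels carrying 5 mM RDG, KDKG, K4 or K8 peptide, washed immediately and after 1 h swelling in uDMEM. Radiolabelled TransFast–plasmid lipoplexes in uDMEM added at 2 µg DNA/well for 2 h at room temperature. Unbound solution removed and scintillation-counted. Gels washed twice with uDMEM immediately and at 2, 4 and 6 h, then sampled periodically with replacement for 6 days. Counts converted to DNA via standard curve.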

Recombinant rat β-NGF = Recombinant rat β-NGF (Rattus norvegicus, UniProt P25427); assay: NGF binding and release from hydrogels; conditions: for NGF remaining in solution after incubation: 10 ng/well NGF in uDMEM, 2 h, ELISA, 10% PEG hydrogels, 5 mM peptide; for release of NGF from hydrogels: monitored over 48 h after initial binding
Method in brief: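 Recombinant rat β-NGF at 0.05 µg/mL final in uDMEM added. Media collected with replacement at 2, 4, 6, 24 and 48 h and stored at −80 °C. Sandwich ELISA gave bound NGF and cumulative release.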

[1] = cited from earlier work

Recombinant rat β-NGF, sequence (P25427 122-241): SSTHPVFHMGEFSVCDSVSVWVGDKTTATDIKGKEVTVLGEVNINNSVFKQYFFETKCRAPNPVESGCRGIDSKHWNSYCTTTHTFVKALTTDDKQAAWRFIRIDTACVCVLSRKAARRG

amount of bound DNA retained (radiolabeled lipoplexes) [%]	NGF remaining in solution after incubation (Recombinant rat β-NGF) [ng]	mean quantity of vector bound, greater than KDKG and RDG conditions (radiolabeled lipoplexes; throughout the 6-day release study)	Substance	diffusivity of NGF, DN [1]	rate constant for NGF degradation, kdeg ([1]; in buffered solution) [s⁻¹]	release of NGF from hydrogels (Recombinant rat β-NGF)
20	3.8	–	GCGYGRDGSPG [reference compound]	–	–	–
–	–	–	NGF: nerve growth factor protein	12 × 10^−7 cm^2/s	4.83e-05	–
–	3.4	approximately 5%	GCGKKKK [K4]	–	–	intermediate between the RDG and K8 conditions
41	3.2	–	GCGYGKKKKKKKK [K8]	–	–	lowest
